For experiment [1], the target named is Estrogen receptor beta (Homo sapiens) (UniProt Q92731). The experiment in a line: Affinity for estrogen receptor beta (ER-beta) relative to estradiol. Summed up:
(§1)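 Competitive radiometric binding assay against ER alpha or ER beta. Values are reported as relative binding affinity (RBA), expressed as a percentage of the affinity of estradiol.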

The target of experiment [2] is T1, Estrogen receptor (Homo sapiens) (UniProt P03372).
T1 sequence (whole entry): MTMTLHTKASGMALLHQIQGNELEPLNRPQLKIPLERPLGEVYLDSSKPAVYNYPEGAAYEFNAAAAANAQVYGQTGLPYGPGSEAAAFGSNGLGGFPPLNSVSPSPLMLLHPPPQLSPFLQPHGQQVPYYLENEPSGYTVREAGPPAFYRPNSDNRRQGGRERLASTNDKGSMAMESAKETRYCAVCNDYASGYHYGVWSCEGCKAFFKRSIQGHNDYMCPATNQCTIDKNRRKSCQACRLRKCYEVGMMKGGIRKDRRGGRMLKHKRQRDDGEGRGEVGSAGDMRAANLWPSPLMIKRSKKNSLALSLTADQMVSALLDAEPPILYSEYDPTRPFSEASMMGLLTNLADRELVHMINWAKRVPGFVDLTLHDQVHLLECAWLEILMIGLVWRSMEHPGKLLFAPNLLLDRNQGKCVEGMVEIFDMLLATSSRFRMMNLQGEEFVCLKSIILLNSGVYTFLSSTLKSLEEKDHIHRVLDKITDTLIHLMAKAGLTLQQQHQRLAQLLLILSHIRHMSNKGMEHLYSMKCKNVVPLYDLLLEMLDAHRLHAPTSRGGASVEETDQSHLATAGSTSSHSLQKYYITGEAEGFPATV
The experiment in a line: Affinity for estrogen receptor alpha (ER-alpha) relative to estradiol. Summed up: as §1

The target in experiment [3] is Estrogen receptor (Homo sapiens) (UniProt Q92731+P03372). Briefly: Relative affinity for alpha and beta estrogen receptors. In kind it is protein assay.
For experiment [4], the target named is T1, Estrogen receptor (Homo sapiens). Briefly: Binding affinity for Estrogen receptor alpha relative to estradiol. The method in brief:
as §1

Experiment [5] has as its target Estrogen receptor beta (Homo sapiens) (UniProt Q92731). Briefly: Binding affinity for Estrogen receptor beta relative to estradiol. Summed up: as §1

Sequence of Estrogen receptor beta (Homo sapiens) (Q92731 whole entry): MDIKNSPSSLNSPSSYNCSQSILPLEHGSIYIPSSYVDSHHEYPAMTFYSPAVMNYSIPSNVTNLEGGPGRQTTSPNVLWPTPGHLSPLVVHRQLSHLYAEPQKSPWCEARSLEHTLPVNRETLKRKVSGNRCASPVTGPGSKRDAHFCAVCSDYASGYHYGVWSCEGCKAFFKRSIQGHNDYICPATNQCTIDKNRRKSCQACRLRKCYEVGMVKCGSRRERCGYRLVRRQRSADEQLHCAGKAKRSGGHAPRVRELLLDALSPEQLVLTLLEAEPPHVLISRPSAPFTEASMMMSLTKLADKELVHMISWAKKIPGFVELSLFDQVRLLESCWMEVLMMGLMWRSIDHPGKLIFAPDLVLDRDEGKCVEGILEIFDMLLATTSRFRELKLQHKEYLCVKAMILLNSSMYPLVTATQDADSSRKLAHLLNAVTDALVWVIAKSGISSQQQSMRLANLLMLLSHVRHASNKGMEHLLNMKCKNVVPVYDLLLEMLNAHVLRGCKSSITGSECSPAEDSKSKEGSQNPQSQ
Sequence of Estrogen receptor (Homo sapiens) (UniProt Q92731+P03372) (Q92731 whole entry, looked up, one chain of several): as the sequence (Q92731 whole entry) above

Take `Oc1ccc(C2(c3ccc(O)cc3)C3CCCC2CCC3)cc1`: the relative binding affinity (RBA) in experiment [1] is 0.25; in experiment [2], 0.31. Besides, in experiment [3], the Ratio amounted to 0.8.
As for `O=C1c2cc(O)ccc2C2CC1c1ccc(O)cc1C2=O`, the relative binding affinity (RBA) in experiment [1] worked out at 0.021; in experiment [2] it was 0.006. Besides, the Ratio in experiment [3] is 3.5.
The corresponding values for `Oc1ccc(C2CCC3CC2CCC3c2ccc(O)cc2)cc1` (stereo not drawn) are 2.9, 0.44 and 6.6.
For `C[C@@H]1c2cc(O)ccc2C2CC1c1ccc(O)cc1[C@H]2C`, the relative binding affinity (RBA) turned out to be 0.011 in experiment [1] and 0.004 in experiment [2]. The Ratio in experiment [3] was 2.7.
Take `Oc1ccc2c(c1)CN1CN2Cc2cc(O)ccc21`: the relative binding affinity (RBA) in experiment [1] and in experiment [2] was less than 0.005 in each case.
`C[C@@H]1c2ccc(O)cc2C2CC1c1cc(O)ccc1[C@H]2C`: the relative binding affinity (RBA) in experiment [1] worked out at 0.025; in experiment [2] it was 0.007. Besides, the Ratio in experiment [3] was 3.6.
Take `CC(=C1C2CCCC1CCC2)c1ccc(O)cc1`: the relative binding affinity (RBA) in experiment [1] turned out to be 4.58; in experiment [2], 1.71. In addition, the Ratio in experiment [3] was 2.7.
The corresponding values for `CC1(c2ccc(O)cc2)C2CCCC1CCC2` (stereo not drawn) are 8.9, 0.32 and 28.
The corresponding values for `O=C1c2ccc(O)cc2C2CC1c1cc(O)ccc1C2=O` are 0.022, 0.005 and 4.4.
With `CC(=O)Oc1ccc(C(=C2CCCCC2)c2ccc(OC(C)=O)cc2)cc1`, the figures for the relative binding affinity (RBA) in experiment [4] and in experiment [5] were 68 and 334, respectively.
`Oc1ccc(C2=CCC3CCCC2C3)cc1` (stereo not drawn): the relative binding affinity (RBA) in experiment [1] was determined as 1.81; in experiment [2], 0.39. Further, the Ratio in experiment [3] was 4.6.
The corresponding values for `Oc1ccc(C2C3CCCC2CCC3)cc1` (stereo not drawn) are 1.33, 0.13 and 10.
The corresponding values for `Oc1ccc2c(c1)C1Cc3ccc(O)cc3C(C2)C1` are 0.072, 0.033 and 2.
On the same counts, the results for `Oc1ccc(C(=C2C3CCCC2CCC3)c2ccc(O)cc2)cc1` are 301, 513 and 0.59.
As for `Oc1ccc2c(c1)CC1CC2Cc2cc(O)ccc21`, the values for the relative binding affinity (RBA) in experiment [1] and in experiment [2] were 0.77 and 0.22, respectively. Besides, the Ratio in experiment [3] worked out at 3.5.

The values above are taken from ChEMBL document CHEMBL1144864, “Exploration of the bicyclo[3.3.1]nonane system as a template for the development of new ligands for the estrogen receptor” (Bioorg Med Chem Lett, 2003).
